In ChEMBL document CHEMBL3271941, “Synthesis of 5,6-dihydro-8(7H)-quinolinone thiosemicarbazones as potential antitumor agents” (J Med Chem, 1977):
The source made the active and inactive calls. The calls are words filed in the database; no cut-off is given here.

How the values were obtained:
Mus musculus [1] = assay: Toxicity in CDF1 mouse allografted with mouse P388 cells assessed as change in body weight at 5 mg/kg administered daily for 6 days starting 24 hrs after tumor implantation (reference value: -2.4%); type: organism-based; set-up: dose 5 mg/kg; conditions: in vivo
P388 [2] = assay: Antineoplastic activity against mouse P388 cells allografted in CDF1 mouse assessed as prolongation of host survival time at 10 mg/kg administered daily for 6 days starting 24 hrs after tumor implantation relative to control; type: functional
Procedure, shortened: (§1)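 P388 leukemia (1×10^6 cells, intraperitoneal) in female CDF1 mice; dosing once daily for 6 consecutive days beginning 24 h post-implantation, 5-15 mice per group. Activity expressed as % T/C, the ratio of survival time of treated to untreated control animals. Daily weighing gave percent body-weight change over the treatment period as a toxicity measure.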

P388 [3] = assay: Antineoplastic activity against mouse P388 cells allografted in CDF1 mouse assessed as host survival time at 5 mg/kg administered daily for 6 days starting 24 hrs after tumor implantation (reference value: 11.2 +/- 0.4 days); type: functional
P388 [4] = assay: Antineoplastic activity against mouse P388 cells allografted in CDF1 mouse assessed as host survival time at 10 mg/kg administered daily for 6 days starting 24 hrs after tumor implantation (reference value: 11.2 +/- 0.4 days); type: functional
Mus musculus [5] = assay: Toxicity in CDF1 mouse allografted with mouse P388 cells assessed as change in body weight at 10 mg/kg administered daily for 6 days starting 24 hrs after tumor implantation (reference value: -2.4%); type: organism-based; set-up: dose 10 mg/kg; conditions: in vivo
[6] = Stability of the compound measured under neutral conditions; type: physicochemical
P388 [7] = assay: Antineoplastic activity against mouse P388 cells allografted in CDF1 mouse assessed as prolongation of host survival time at 5 mg/kg administered daily for 6 days starting 24 hrs after tumor implantation relative to control; type: functional; procedure, shortened: as §1
P388 [8] = assay: Antineoplastic activity against mouse P388 cells allografted in CDF1 mouse assessed as prolongation of host survival time at 20 mg/kg administered daily for 6 days starting 24 hrs after tumor implantation relative to control; type: functional; procedure, shortened: as §1
[9] = target: Alkaline phosphatase (Escherichia coli K-12) (UniProt P00634); assay: Inhibition of Escherichia coli alkaline phosphatase assessed as p-nitrophenol formation using p-nitrophenyl phosphate as substrate up to 100 uM treated 15 mins prior to substrate addition by spectrophotometric analysis
Chain of Alkaline phosphatase (Escherichia coli K-12) (P00634 whole entry): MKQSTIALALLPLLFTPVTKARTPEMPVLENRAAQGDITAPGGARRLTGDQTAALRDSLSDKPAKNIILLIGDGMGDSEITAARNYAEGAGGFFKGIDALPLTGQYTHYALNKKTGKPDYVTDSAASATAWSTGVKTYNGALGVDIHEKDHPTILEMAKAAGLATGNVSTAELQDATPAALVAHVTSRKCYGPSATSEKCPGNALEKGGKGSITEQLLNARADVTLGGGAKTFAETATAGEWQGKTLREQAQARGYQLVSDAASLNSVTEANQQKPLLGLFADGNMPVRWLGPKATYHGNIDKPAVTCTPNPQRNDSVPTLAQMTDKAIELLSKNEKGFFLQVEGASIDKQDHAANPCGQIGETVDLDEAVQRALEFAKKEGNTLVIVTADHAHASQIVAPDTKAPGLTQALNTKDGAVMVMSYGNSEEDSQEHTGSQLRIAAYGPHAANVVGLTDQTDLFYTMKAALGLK
Procedure, shortened: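 E. coli alkaline phosphatase (0.021 unit) in 1 M Tris-HCl pH 9.0, preincubated 15 min at 37 °C with inhibitor added in 50% DMSO. Reaction started with 10^-3 M p-nitrophenyl phosphate. Initial rise in absorbance at 410 nm read at room temperature in a 1-cm cell. Controls had enzyme preincubated 15 min with 50% DMSO alone.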

[10] = Stability of the compound in ethanol with sodium ethoxide assessed as isomerization; type: physicochemical
P388 [11] = assay: Antineoplastic activity against mouse P388 cells allografted in CDF1 mouse assessed as host survival time at 20 mg/kg administered daily for 6 days starting 24 hrs after tumor implantation (reference value: 11.2 +/- 0.4 days); type: functional
Mus musculus [12] = assay: Toxicity in CDF1 mouse allografted with mouse P388 cells assessed as change in body weight at 2.5 mg/kg administered daily for 6 days starting 24 hrs after tumor implantation (reference value: -2.4%); type: organism-based; set-up: dose 2.5 mg/kg; conditions: in vivo
P388 [13] = assay: Antineoplastic activity against mouse P388 cells allografted in CDF1 mouse assessed as host survival time at 2.5 mg/kg administered daily for 6 days starting 24 hrs after tumor implantation (reference value: 11.2 +/- 0.4 days); type: functional
P388 [14] = assay: Antineoplastic activity against mouse P388 cells allografted in CDF1 mouse assessed as prolongation of host survival time at 2.5 mg/kg administered daily for 6 days starting 24 hrs after tumor implantation relative to control; type: functional; procedure, shortened: as §1
Mus musculus [15] = assay: Toxicity in CDF1 mouse allografted with mouse P388 cells assessed as change in body weight at 20 mg/kg administered daily for 6 days starting 24 hrs after tumor implantation (reference value: -2.4%); type: organism-based; set-up: dose 20 mg/kg; conditions: in vivo

| SMILES | Activity (Mus musculus [1]) [%] | T/C (P388 [2]) [%] | Time (P388 [3]) [days] | Time (P388 [4]) [days] | Activity (Mus musculus [5]) [%] | Stability [6] | T/C (P388 [7]) [%] | T/C (P388 [8]) [%] | inhibition [9] | Stability [10] | Time (P388 [11]) [days] | Activity (Mus musculus [12]) [%] | Time (P388 [13]) [days] | T/C (P388 [14]) [%] | Activity (Mus musculus [15]) [%] |
| --- | --- | --- | --- | --- | --- | --- | --- | --- | --- | --- | --- | --- | --- | --- | --- |
| CNC(=S)N/N=C1/CCCc2cccnc21 | -7.7 | 121 | 12 | 13.6 | -10.8 | Stable | 107 | 18 | inactive | Unstable | 2 |  |  |  |  |
| C=CCNC(=S)N/N=C1\CCCc2cccnc21 | -8.4 | 125 | 13.2 | 14 | -9.1 |  | 118 |  | inactive |  |  | 0.7 | 11.2 | 100 |  |
| NC(=S)N/N=C1/CCCc2cccnc21 | 6.7 | 141 | 13 | 15.8 | -21.5 | Stable | 116 | 73 | inactive | Unstable | 9.2 |  |  |  | -30.8 |
| CNC(=S)N/N=C1\CCCc2cccnc21 | -12 | 18 | 16 | 2 |  |  | 143 |  | inactive |  |  | -9.3 | 13.4 | 119 |  |
| NC(=S)N/N=C1\CCCc2cccnc21 | -3.8 | 132 | 11.8 | 14.8 | -10.7 |  | 106 |  | inactive |  |  | -5.3 | 11.6 | 104 |  |
| C=CCNC(=S)N/N=C1/CCCc2cccnc21 | 0 | 70 | 9.8 | 7.8 | -6.1 | Stable | 88 |  | inactive | Unstable |  | 4.6 | 10.2 | 91 |  |
